Data taken from ChEMBL document CHEMBL5715947 (Blood Cancer J, 2011).
Blank lines part the entries; values can stand above or below the compound they belong to. Active and inactive are the calls of the source. The calls are words filed in the database; no cut-off is given here.

How the values were obtained:
MV4-11 [1] = assay: Synergistic antiproliferative activity against human MV4-11 cells harboring FLT3-ITD mutant assessed as combination index at ED50 concentration incubated for 48 hrs in presence of JAKi-1 by CellTiter-Glo assay; format: functional
Procedure, shortened: (§1)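 Two drugs combined at a constant ratio based on each one's individual IC50. […] Cells seeded 2000–6000/well and treated the same day in triplicate for 48 h. Viability read by CellTiter-Glo. Synergy from dose-response data of the combination. Final DMSO 0.1%.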

[2] = system: Receptor-type tyrosine-protein kinase FLT3 (Homo sapiens), P36888 [UNDEFINED MUTATION]; conditions: MV4-11, dose 5.0 nM, time 24.0 hrs
Sequence of Receptor-type tyrosine-protein kinase FLT3 (Homo sapiens), P36888 [UNDEFINED MUTATION] (P36888 whole entry, looked up, stated change not applied): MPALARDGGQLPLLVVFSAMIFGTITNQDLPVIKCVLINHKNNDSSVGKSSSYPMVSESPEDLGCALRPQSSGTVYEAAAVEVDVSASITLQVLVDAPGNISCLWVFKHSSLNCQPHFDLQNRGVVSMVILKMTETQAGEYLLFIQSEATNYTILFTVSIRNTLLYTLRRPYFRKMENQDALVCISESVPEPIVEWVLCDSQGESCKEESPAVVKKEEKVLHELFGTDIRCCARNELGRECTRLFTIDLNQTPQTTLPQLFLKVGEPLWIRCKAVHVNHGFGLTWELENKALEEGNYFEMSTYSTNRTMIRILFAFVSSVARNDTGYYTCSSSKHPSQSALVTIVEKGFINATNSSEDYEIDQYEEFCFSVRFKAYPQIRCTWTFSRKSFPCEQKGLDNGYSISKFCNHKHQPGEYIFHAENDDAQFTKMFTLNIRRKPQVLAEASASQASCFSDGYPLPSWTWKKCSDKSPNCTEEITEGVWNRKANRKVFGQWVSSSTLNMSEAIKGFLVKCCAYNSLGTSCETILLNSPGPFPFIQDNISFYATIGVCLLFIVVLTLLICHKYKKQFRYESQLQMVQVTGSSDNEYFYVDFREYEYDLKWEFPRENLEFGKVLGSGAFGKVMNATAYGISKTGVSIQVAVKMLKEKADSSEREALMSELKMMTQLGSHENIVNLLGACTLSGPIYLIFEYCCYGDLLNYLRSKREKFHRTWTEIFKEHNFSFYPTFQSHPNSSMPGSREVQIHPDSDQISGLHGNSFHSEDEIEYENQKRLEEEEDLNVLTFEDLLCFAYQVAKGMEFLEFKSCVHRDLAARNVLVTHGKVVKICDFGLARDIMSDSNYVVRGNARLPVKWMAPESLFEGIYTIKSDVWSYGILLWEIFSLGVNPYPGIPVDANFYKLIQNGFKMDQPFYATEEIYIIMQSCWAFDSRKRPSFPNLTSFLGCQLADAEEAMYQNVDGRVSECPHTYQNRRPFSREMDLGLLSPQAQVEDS

[3] = Selectivity ratio of IC50 for antiproliferative activity against human linifanib-resistant MV4-11 cells harboring FLT3-ITD mutant to IC50 for antiproliferative activity against human MV4-11 cells harboring FLT3-ITD mutant; format: functional
Procedure, shortened: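 Linifanib-resistant MV4-11 (MV4-11-R) and parental MV4-11 (MV4-11-P) cells, 2000–6000 cells/well, dosed on the seeding day in triplicate for 48 h, with final DMSO 0.1%. Viability was read by CellTiter-Glo luminescence. IC50 for each line came from dose-response curves, and the ratio is the resistant-line IC50 divided by the parental IC50.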

MV4-11 [4] = assay: Synergistic antiproliferative activity against human MV4-11 cells harboring FLT3-ITD mutant assessed as combination index at ED90 concentration incubated for 48 hrs in presence of JAKi-1 by CellTiter-Glo assay; format: functional; procedure, shortened: as §1
MV4-11 [5] = assay: Down regulation of JAK2 protein expression level in human MV4-11 cells harboring FLT3-ITD mutant at 5 nM after 24 hrs by Western blot analysis; format: functional, cell-based
[6] = system: Receptor-type tyrosine-protein kinase FLT3 (Homo sapiens), P36888 [UNDEFINED MUTATION]; assay: Inhibition of FLT3-ITD mutant in human MV4-11 cells assessed as reduction in phosphorylated FLT3 protein expression up to 1000 nM incubated for 3 hrs by Western blot analysis; format: cell-based
MV4-11 [7] = assay: Down regulation of JAK2 protein expression level in human MV4-11 cells harboring FLT3-ITD mutant at 18 nM after 24 hrs by Western blot analysis; format: functional, cell-based
[8] = Toxicity in BALB/c nude mouse xenografted with human MV4-11 cells harboring FLT-3 ITD mutant assessed as change in body weight at 25 to 100 mg/kg, po administered daily for 21 days; format: organism-based; conditions: in vivo, 504 h, dose 25-100 mg/kg, time 21 day

- inhibition [2]: Active
SMILES: Cc1ccc(F)c(NC(=O)Nc2ccc(-c3cccc4[nH]nc(N)c34)cc2)c1 [LINIFANIB]
- CI (MV4-11 [1]): 0.73
- Ratio IC50 [3]: 127
- CI (MV4-11 [4]): 0.8
- Activity (MV4-11 [5]): inactive

- inhibition [6]: inactive
SMILES: CC(C)(C)c1nc2c3ccc(F)cc3c3c(=O)[nH]ccc3c2[nH]1

- inhibition [2]: Active
SMILES: CCN(CC)CCNC(=O)c1c(C)[nH]c(/C=C2\C(=O)Nc3ccc(F)cc32)c1C
- Activity (MV4-11 [5]): inactive

SMILES: Cc1cc(Nc2cc(N3CCN(C)CC3)nc(Sc3ccc(NC(=O)C4CC4)cc3)n2)n[nH]1
- Activity (MV4-11 [7]): inactive

SMILES: C1=C/COCc2cc(ccc2OCCN2CCCC2)Nc2nccc(n2)-c2cccc(c2)COC/1 [PACRITINIB]
- Activity [8]: Non-Toxic
